Assays:
[1] = target: Potassium-transporting ATPase (Oryctolagus cuniculus); assay: In vitro evaluation for the inhibition of H+/K+ ATPase at pH < 3 in the gastric glands of isolated rabbit stomach.
[2] = t1/2 (pH 5); format: ADME
[3] = t1/2 (pH 3); format: ADME
[4] = Half life at pH 7.4; format: ADME; conditions: buffer
[5] = target: Sodium/potassium-transporting ATPase; assay: In vitro evaluation for its ability to inhibit the Na+/K+ ATPase at pH 7.4.; format: protein-complex assay, Canis lupus familiaris
Summary of the method: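 Dog kidney (Na+,K+)-ATPase (20 μg) incubated in 50 mmol/L HEPES pH 7.4 containing (mmol/L) 140 NaCl, 10 KCl, 3 ATP-Mg and 0.5 EDTA, with inhibitor at 0–300 μmol/L.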

[6] = pKa value (imidazole); format: physicochemical
Summary of the method: (§1)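 Measured spectrophotometrically at ambient temperature (25 °C).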

[7] = pKa value (pyridine); format: physicochemical
Summary of the method: as §1

[8] = Half life at pH 7.4; Insoluble to measure; format: ADME; conditions: buffer
[9] = Half life at pH 3; Insoluble to measure; format: ADME; conditions: buffer
[10] = Half life at pH 5; Insoluble to measure; format: ADME; conditions: buffer

Row | Compound | IC50 [1] | half-life [2] | half-life [3] | half-life [4] | -Log IC50 [5] | pKa [6] | pKa [7] | T1/2 [8] | T1/2 [9] | T1/2 [10]
1 | COc1ccnc(C[S+]([O-])c2nc3cc(OC(F)F)ccc3[nH]2)c1 (stereo unspecified) | 1580 nM | 0.8 h | 0.167 h | 51 h | 4.3 | – | – | – | – | –
2 | Cc1c(OCC(F)(F)F)ccnc1C[S+]([O-])c1nc2ccccc2[nH]1 (stereo unspecified) [LANSOPRAZOLE] | – | 1.1 h | 0.0667 h | 40 h | 4.4 | 8.78 | 4.01 | – | – | –
3 | COc1ccnc(C[S+]([O-])c2nc3cc4c(cc3[nH]2)OC(F)(F)O4)c1C (stereo unspecified) | 1000 nM | 0.5 h | 0.167 h | – | 4.6 | 7.93 | 4.73 | Insoluble to measure | – | –
4 | COc1cnc(C[S+]([O-])c2nc3cc(OC(F)F)ccc3[nH]2)cc1OC (stereo unspecified) | 31600 nM | 2.1 h | 0.283 h | > 200 h | < 3.5 | 8.03 | 3.75 | – | – | –
5 | COc1ccnc(C[S+]([O-])c2nc3cc(OC(F)(F)C(F)F)ccc3[nH]2)c1OC (stereo unspecified) | 5010 nM | 3.6 h | 0.3 h | 160 h | 3.8 | 8.08 | 3.86 | – | – | –
6 | COc1ccnc(C[S+]([O-])c2nc3cc(OC(F)(F)C(F)F)ccc3[nH]2)c1 (stereo unspecified) | 1260 nM | 0.8 h | 0.167 h | 63 h | 4.4 | 7.91 | 4.25 | – | – | –
7 | COc1ccnc(C[S+]([O-])c2nc3cc(F)c(OC(F)F)cc3[nH]2)c1C (stereo unspecified) | 3160 nM | 0.5 h | 0.133 h | 4 h | 4.7 | – | – | – | – | –
8 | COc1cnc(C[S+]([O-])c2nc3cc(OC(F)(F)C(F)F)ccc3[nH]2)cc1OC (stereo unspecified) | 20000 nM | 2.9 h | 0.317 h | 140 h | < 3 | – | – | – | – | –
9 | COc1cc2[nH]c([S+]([O-])Cc3nccc(OC)c3C)nc2cc1OC(F)F (stereo unspecified) | 1580 nM | 0.2 h | 0.1 h | 11 h | 5 | 8.31 | 4.96 | – | – | –
10 | COc1ccnc(C[S+]([O-])c2nc3cc4c(cc3[nH]2)OC(F)(F)O4)c1 (stereo unspecified) | 2510 nM | 1.4 h | 0.333 h | – | < 3.5 | 7.92 | 4.29 | Insoluble to measure | – | –
11 | COc1ccnc(C[S+]([O-])c2nc3cc(OC(F)(F)C(F)F)ccc3[nH]2)c1C (stereo unspecified) | 398 nM | 0.3 h | 0.0833 h | – | 5.5 | – | – | Insoluble to measure | – | –
12 | COc1ccnc(C[S+]([O-])c2nc3cc(OCC(F)(F)F)ccc3[nH]2)c1OC (stereo unspecified) | 1000 nM | 7.6 h | 0.183 h | > 200 h | 3.5 | 8.52 | 3.9 | – | – | –
13 | COc1cc2[nH]c([S+]([O-])Cc3nccc(OC)c3OC)nc2cc1OC(F)F (stereo unspecified) | 3980 nM | 2.1 h | 0.25 h | 800 h | 3.6 | – | – | – | – | –
14 | COc1cnc(C[S+]([O-])c2nc3cc4c(cc3[nH]2)OC(F)(F)O4)cc1OC (stereo unspecified) | 63100 nM | – | – | – | < 3 | – | – | Insoluble to measure | Insoluble to measure | Insoluble to measure
15 | COc1cc(C[S+]([O-])c2nc3cc(OC(F)(F)C(F)F)ccc3[nH]2)ncc1C (stereo unspecified) | 1260 nM | 0.2 h | 0.1 h | 18 h | 5.5 | 8 | 4.95 | – | – | –
16 | COc1ccnc(C[S+]([O-])c2nc3cc(F)c(OC(F)F)cc3[nH]2)c1OC (stereo unspecified) | 7940 nM | 8.3 h | 0.433 h | 150 h | 3.4 | 7.76 | 3.76 | – | – | –
17 | COc1ccnc(C[S+]([O-])c2nc3cc4c(cc3[nH]2)OC(F)(F)O4)c1OC (stereo unspecified) | 2510 nM | 6 h | 0.633 h | > 200 h | 3.6 | 7.97 | 3.84 | – | – | –

Other lines, results leading:

Row | IC50 [1] | half-life [2] | half-life [3] | half-life [4] | -Log IC50 [5] | pKa [6] | pKa [7] | T1/2 [8] | T1/2 [9] | T1/2 [10] | Compound
18 | 7940 nM | 6.8 h | 0.333 h | 43 h | 4.2 | – | – | – | – | – | COc1cnc(C[S+]([O-])c2nc3cc(OC(F)(F)C(F)F)ccc3[nH]2)c(C)c1OC (stereo unspecified)
19 | 794 nM | 0.15 h | 0.0833 h | 5 h | 5.4 | 8.51 | 4.97 | – | – | – | COc1ccnc(C[S+]([O-])c2nc3cc(OCC(F)(F)F)ccc3[nH]2)c1C (stereo unspecified)
20 | 2510 nM | 3.7 h | 0.2 h | 60 h | 4.6 | 8.35 | 3.73 | – | – | – | COc1cnc(C[S+]([O-])c2nc3cc(OC(F)F)ccc3[nH]2)c(C)c1OC (stereo unspecified)
21 | 501 nM | 1.9 h | 0.2 h | 15 h | 4.4 | 8.23 | 4.16 | – | – | – | COc1c(C)cnc(C[S+]([O-])c2nc3cc(OC(F)F)ccc3[nH]2)c1C (stereo unspecified)
22 | – | 1 h | 0.0667 h | 80 h | 4.5 | 8.98 | 4.13 | – | – | – | COc1ccc2[nH]c([S+]([O-])Cc3ncc(C)c(OC)c3C)nc2c1 (stereo unspecified) [OMEPRAZOLE]
23 | 2510 nM | 3.3 h | 0.167 h | 130 h | 4.3 | 8.61 | 3.72 | – | – | – | COc1cnc(C[S+]([O-])c2nc3cc(OCC(F)(F)F)ccc3[nH]2)c(C)c1OC (stereo unspecified)
24 | 631 nM | 0.17 h | 0.0833 h | 3 h | 5.2 | – | – | – | – | – | COc1ccnc(C[S+]([O-])c2nc3cc(OC(F)F)ccc3[nH]2)c1C (stereo unspecified)
25 | 15800 nM | – | – | – | < 3 | – | – | Insoluble to measure | Insoluble to measure | Insoluble to measure | COc1cnc(C[S+]([O-])c2nc3cc4c(cc3[nH]2)OC(F)(F)O4)c(C)c1OC (stereo unspecified)
26 | – | 3 h | 0.15 h | 130 h | 3.7 | 8.19 | 3.92 | – | – | – | COc1ccnc(C[S+]([O-])c2nc3cc(OC(F)F)ccc3[nH]2)c1OC (stereo unspecified) [PANTOPRAZOLE]
